test system: HL-60; test: Cytotoxicity against human HL60 cells after 72 hrs by MTT assay; assay type: functional, cell-based; settings: HL-60, 72 h
In short: (§1)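 MTT assay: 1 × 10^4 exponentially growing cells per well incubated 72 h over a range of compound concentrations; MTT 0.5 mg/mL for 4 h at 37 °C, then 10% SDS in 0.05 M HCl overnight at room temperature in the dark; absorbance at 570 nm. Leukemia and SK-MEL-1 lines grown in RPMI 1640, MCF-7 in DMEM, both with 10% heat-inactivated FBS. IC50 given as mean ± SEM of 3–5 independent experiments, each in triplicate.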

| SMILES | IC50 |
| --- | --- |
| CCCC(=O)OC/C=C(\C)C[C@@H](O)[C@@]1(C)[C@H](C)CC=C2[C@@H]1CCCC2(C)C | > 30 µM |
| CC(=O)O[C@H]1C2=C(C(=O)C(O)=C(C(C)C)C2=O)[C@@]2(C)CCCC(C)(C)[C@@H]2[C@@H]1OC(=O)c1ccc([N+](=O)[O-])cc1 | 3.8 µM |
| CCC(=O)OC/C=C(\C)C[C@@H](O)[C@@]1(C)[C@H](C)CC=C2[C@@H]1CCCC2(C)C | > 30 µM |
| C/C(=C\CO)C[C@@H](O)[C@@]1(C)[C@H](C)CC=C2[C@@H]1CCCC2(C)C | > 30 µM |
| CC(=O)Oc1c(C(C)C)cc2c(c1OC(C)=O)[C@@]1(C)CCCC(C)(C)C1=C(O)C2=O | 11.5 µM |
| CC(=O)O[C@H]1C2=C(C(=O)C(OC(=O)c3ccc(Cl)cc3)=C(C(C)C)C2=O)[C@@]2(C)CCCC(C)(C)[C@@H]2[C@@H]1OC(=O)c1ccc(Cl)cc1 | 5.7 µM |
| CC(C)C1=CC2=CC(=O)[C@H]3C(C)(C)CCC[C@]3(C)C2=C(O)C1=O [TAXODIONE] | 4.8 µM |
| COc1c(O)c2c(c(O)c1C(C)C)C(=O)C[C@H]1C(C)(C)CCC[C@]21C [INUROYLEANOL] | 20.8 µM |
| CCC(=O)O[C@@H]1[C@@H](OC(C)=O)C2=C(C(=O)C(O)=C(C(C)C)C2=O)[C@@]2(C)CCCC(C)(C)[C@H]12 | 11.8 µM |
| CCO[C@@H]1C[C@H]2C(C)(C)CCC[C@]2(C)C2=C1C(=O)C(C(C)C)=C(O)C2=O | > 30 µM |
| CC(=O)O[C@H](C/C(C)=C/CO)[C@@]1(C)[C@H](C)CC=C2[C@@H]1CCCC2(C)C | > 30 µM |
| CCCC(=O)O[C@@H]1[C@@H](OC(C)=O)C2=C(C(=O)C(O)=C(C(C)C)C2=O)[C@@]2(C)CCCC(C)(C)[C@H]12 | 5.6 µM |
| CC(=O)O[C@H](C/C(C)=C/C(=O)O)[C@@]1(C)[C@H](C)CC=C2[C@@H]1CCCC2(C)C | > 30 µM |

test system: SK-MEL-1; test: Cytotoxicity against human SK-MEL-1 cells after 72 hrs by MTT assay; assay type: functional, cell-based; settings: SK-MEL-1, 72 h; in short: as §1

| SMILES | IC50 |
| --- | --- |
| CCCC(=O)OC/C=C(\C)C[C@@H](O)[C@@]1(C)[C@H](C)CC=C2[C@@H]1CCCC2(C)C | > 30 µM |
| CC(=O)O[C@H]1C2=C(C(=O)C(O)=C(C(C)C)C2=O)[C@@]2(C)CCCC(C)(C)[C@@H]2[C@@H]1OC(=O)c1ccc([N+](=O)[O-])cc1 | 6.7 µM |
| CCC(=O)OC/C=C(\C)C[C@@H](O)[C@@]1(C)[C@H](C)CC=C2[C@@H]1CCCC2(C)C | > 30 µM |
| C/C(=C\CO)C[C@@H](O)[C@@]1(C)[C@H](C)CC=C2[C@@H]1CCCC2(C)C | > 30 µM |
| CC(=O)Oc1c(C(C)C)cc2c(c1OC(C)=O)[C@@]1(C)CCCC(C)(C)C1=C(O)C2=O | 24.1 µM |
| CC(=O)O[C@H]1C2=C(C(=O)C(OC(=O)c3ccc(Cl)cc3)=C(C(C)C)C2=O)[C@@]2(C)CCCC(C)(C)[C@@H]2[C@@H]1OC(=O)c1ccc(Cl)cc1 | > 30 µM |
| CC(C)C1=CC2=CC(=O)[C@H]3C(C)(C)CCC[C@]3(C)C2=C(O)C1=O [TAXODIONE] | 9.6 µM |
| COc1c(O)c2c(c(O)c1C(C)C)C(=O)C[C@H]1C(C)(C)CCC[C@]21C [INUROYLEANOL] | > 30 µM |
| CCC(=O)O[C@@H]1[C@@H](OC(C)=O)C2=C(C(=O)C(O)=C(C(C)C)C2=O)[C@@]2(C)CCCC(C)(C)[C@H]12 | 9 µM |
| CCO[C@@H]1C[C@H]2C(C)(C)CCC[C@]2(C)C2=C1C(=O)C(C(C)C)=C(O)C2=O | > 30 µM |
| CC(=O)O[C@H](C/C(C)=C/CO)[C@@]1(C)[C@H](C)CC=C2[C@@H]1CCCC2(C)C | > 30 µM |
| CCCC(=O)O[C@@H]1[C@@H](OC(C)=O)C2=C(C(=O)C(O)=C(C(C)C)C2=O)[C@@]2(C)CCCC(C)(C)[C@H]12 | 3.6 µM |
| CC(=O)O[C@H](C/C(C)=C/C(=O)O)[C@@]1(C)[C@H](C)CC=C2[C@@H]1CCCC2(C)C | > 30 µM |

test system: MCF7; test: Cytotoxicity against human MCF7 cells after 72 hrs by MTT assay; assay type: functional, cell-based; settings: MCF7, 72 h; in short: as §1

| SMILES | IC50 |
| --- | --- |
| CCCC(=O)OC/C=C(\C)C[C@@H](O)[C@@]1(C)[C@H](C)CC=C2[C@@H]1CCCC2(C)C | > 30 µM |
| CC(=O)O[C@H]1C2=C(C(=O)C(O)=C(C(C)C)C2=O)[C@@]2(C)CCCC(C)(C)[C@@H]2[C@@H]1OC(=O)c1ccc([N+](=O)[O-])cc1 | 9.1 µM |
| CCC(=O)OC/C=C(\C)C[C@@H](O)[C@@]1(C)[C@H](C)CC=C2[C@@H]1CCCC2(C)C | > 30 µM |
| C/C(=C\CO)C[C@@H](O)[C@@]1(C)[C@H](C)CC=C2[C@@H]1CCCC2(C)C | > 30 µM |
| CC(=O)Oc1c(C(C)C)cc2c(c1OC(C)=O)[C@@]1(C)CCCC(C)(C)C1=C(O)C2=O | > 30 µM |
| CC(=O)O[C@H]1C2=C(C(=O)C(OC(=O)c3ccc(Cl)cc3)=C(C(C)C)C2=O)[C@@]2(C)CCCC(C)(C)[C@@H]2[C@@H]1OC(=O)c1ccc(Cl)cc1 | > 30 µM |
| CC(C)C1=CC2=CC(=O)[C@H]3C(C)(C)CCC[C@]3(C)C2=C(O)C1=O [TAXODIONE] | > 30 µM |
| COc1c(O)c2c(c(O)c1C(C)C)C(=O)C[C@H]1C(C)(C)CCC[C@]21C [INUROYLEANOL] | > 30 µM |
| CCC(=O)O[C@@H]1[C@@H](OC(C)=O)C2=C(C(=O)C(O)=C(C(C)C)C2=O)[C@@]2(C)CCCC(C)(C)[C@H]12 | 17.1 µM |
| CCO[C@@H]1C[C@H]2C(C)(C)CCC[C@]2(C)C2=C1C(=O)C(C(C)C)=C(O)C2=O | > 30 µM |
| CC(=O)O[C@H](C/C(C)=C/CO)[C@@]1(C)[C@H](C)CC=C2[C@@H]1CCCC2(C)C | > 30 µM |
| CCCC(=O)O[C@@H]1[C@@H](OC(C)=O)C2=C(C(=O)C(O)=C(C(C)C)C2=O)[C@@]2(C)CCCC(C)(C)[C@H]12 | 6.5 µM |
| CC(=O)O[C@H](C/C(C)=C/C(=O)O)[C@@]1(C)[C@H](C)CC=C2[C@@H]1CCCC2(C)C | > 30 µM |

test system: U-937; test: Cytotoxicity against human U937 cells after 72 hrs by MTT assay; assay type: functional, cell-based; settings: U-937, 72 h; in short: as §1

| SMILES | IC50 |
| --- | --- |
| CCCC(=O)OC/C=C(\C)C[C@@H](O)[C@@]1(C)[C@H](C)CC=C2[C@@H]1CCCC2(C)C | > 30 µM |
| CC(=O)O[C@H]1C2=C(C(=O)C(O)=C(C(C)C)C2=O)[C@@]2(C)CCCC(C)(C)[C@@H]2[C@@H]1OC(=O)c1ccc([N+](=O)[O-])cc1 | 1.4 µM |
| CCC(=O)OC/C=C(\C)C[C@@H](O)[C@@]1(C)[C@H](C)CC=C2[C@@H]1CCCC2(C)C | 24.7 µM |
| C/C(=C\CO)C[C@@H](O)[C@@]1(C)[C@H](C)CC=C2[C@@H]1CCCC2(C)C | > 30 µM |
| CC(=O)Oc1c(C(C)C)cc2c(c1OC(C)=O)[C@@]1(C)CCCC(C)(C)C1=C(O)C2=O | 8.4 µM |
| CC(=O)O[C@H]1C2=C(C(=O)C(OC(=O)c3ccc(Cl)cc3)=C(C(C)C)C2=O)[C@@]2(C)CCCC(C)(C)[C@@H]2[C@@H]1OC(=O)c1ccc(Cl)cc1 | 5.6 µM |
| CC(C)C1=CC2=CC(=O)[C@H]3C(C)(C)CCC[C@]3(C)C2=C(O)C1=O [TAXODIONE] | 3 µM |
| COc1c(O)c2c(c(O)c1C(C)C)C(=O)C[C@H]1C(C)(C)CCC[C@]21C [INUROYLEANOL] | 11.1 µM |
| CCC(=O)O[C@@H]1[C@@H](OC(C)=O)C2=C(C(=O)C(O)=C(C(C)C)C2=O)[C@@]2(C)CCCC(C)(C)[C@H]12 | 7 µM |
| CCO[C@@H]1C[C@H]2C(C)(C)CCC[C@]2(C)C2=C1C(=O)C(C(C)C)=C(O)C2=O | > 30 µM |
| CC(=O)O[C@H](C/C(C)=C/CO)[C@@]1(C)[C@H](C)CC=C2[C@@H]1CCCC2(C)C | > 30 µM |
| CCCC(=O)O[C@@H]1[C@@H](OC(C)=O)C2=C(C(=O)C(O)=C(C(C)C)C2=O)[C@@]2(C)CCCC(C)(C)[C@H]12 | 3.4 µM |
| CC(=O)O[C@H](C/C(C)=C/C(=O)O)[C@@]1(C)[C@H](C)CC=C2[C@@H]1CCCC2(C)C | > 30 µM |

test system: MOLT-3; test: Cytotoxicity against human MOLT3 cells after 72 hrs by MTT assay; assay type: functional, cell-based; settings: MOLT-3, 72 h; in short: as §1

| SMILES | IC50 |
| --- | --- |
| CCCC(=O)OC/C=C(\C)C[C@@H](O)[C@@]1(C)[C@H](C)CC=C2[C@@H]1CCCC2(C)C | > 30 µM |
| CC(=O)O[C@H]1C2=C(C(=O)C(O)=C(C(C)C)C2=O)[C@@]2(C)CCCC(C)(C)[C@@H]2[C@@H]1OC(=O)c1ccc([N+](=O)[O-])cc1 | 1.5 µM |
| CCC(=O)OC/C=C(\C)C[C@@H](O)[C@@]1(C)[C@H](C)CC=C2[C@@H]1CCCC2(C)C | > 30 µM |
| C/C(=C\CO)C[C@@H](O)[C@@]1(C)[C@H](C)CC=C2[C@@H]1CCCC2(C)C | > 30 µM |
| CC(=O)Oc1c(C(C)C)cc2c(c1OC(C)=O)[C@@]1(C)CCCC(C)(C)C1=C(O)C2=O | 13.4 µM |
| CC(=O)O[C@H]1C2=C(C(=O)C(OC(=O)c3ccc(Cl)cc3)=C(C(C)C)C2=O)[C@@]2(C)CCCC(C)(C)[C@@H]2[C@@H]1OC(=O)c1ccc(Cl)cc1 | > 30 µM |
| CC(C)C1=CC2=CC(=O)[C@H]3C(C)(C)CCC[C@]3(C)C2=C(O)C1=O [TAXODIONE] | 1.8 µM |
| COc1c(O)c2c(c(O)c1C(C)C)C(=O)C[C@H]1C(C)(C)CCC[C@]21C [INUROYLEANOL] | > 30 µM |
| CCC(=O)O[C@@H]1[C@@H](OC(C)=O)C2=C(C(=O)C(O)=C(C(C)C)C2=O)[C@@]2(C)CCCC(C)(C)[C@H]12 | 6.3 µM |
| CCO[C@@H]1C[C@H]2C(C)(C)CCC[C@]2(C)C2=C1C(=O)C(C(C)C)=C(O)C2=O | > 30 µM |
| CC(=O)O[C@H](C/C(C)=C/CO)[C@@]1(C)[C@H](C)CC=C2[C@@H]1CCCC2(C)C | > 30 µM |
| CCCC(=O)O[C@@H]1[C@@H](OC(C)=O)C2=C(C(=O)C(O)=C(C(C)C)C2=O)[C@@]2(C)CCCC(C)(C)[C@H]12 | 3.5 µM |
| CC(=O)O[C@H](C/C(C)=C/C(=O)O)[C@@]1(C)[C@H](C)CC=C2[C@@H]1CCCC2(C)C | > 30 µM |

Reference: ChEMBL document CHEMBL2424587, “Antiproliferative activity of abietane diterpenoids against human tumor cells” (J Nat Prod, 2013)
